From ChEMBL document CHEMBL1154716, “Synthesis of some new S-triazine based chalcones and their derivatives as potent antimicrobial agents” (2010)
Values after ≈ are worked out from the molar mass of the structure shown. Active and inactive are the calls of the source. The calls are words filed in the database; no cut-off is given here.

Key:
Enterobacter cloacae [1] = assay: Antimicrobial activity against Enterobacter cloacae at 10 ug/disk after 24 hrs by disk diffusion assay; type: functional
Outline: (§1)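 Disc diffusion on 4 mm filter discs. Bacteria are grown overnight in LB at 28 C, then adjusted in saline to 1.0 × 10^5 cfu/ml. The suspension is mixed into top agar over peptone agar plates. Plates are incubated 24 h at 28 C, and growth-inhibition zone diameter is measured. Streptomycin and ampicillin controls are applied from a 1 mg/ml stock. Tests are done in duplicate.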

Staphylococcus aureus [2] = assay: Antimicrobial activity against Staphylococcus aureus after 24 hrs by microdilution technique; type: functional
Outline: (§2)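 Broth microdilution in LB medium. Inoculum is 1.0 × 10^4 cfu per well, from a saline-adjusted suspension of 1.0 × 10^5 cfu/ml. Compounds are dissolved in DMSO. Incubated 24 h at 28 C. MIC is the lowest concentration with no visible growth under a binocular microscope. MBC is read by subculture into fresh broth for 72 h, with no growth taken as 99.5% kill. OD is read at 655 nm.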

Salmonella typhimurium [3] = assay: Antimicrobial activity against Salmonella Typhimurium at 10 ug/disk after 24 hrs by disk diffusion assay; type: functional, organism-based; conditions: Salmonella enterica subsp. enterica serovar Typhimurium; outline: as §1
Salmonella typhimurium [4] = assay: Antimicrobial activity against Salmonella Typhimurium after 24 hrs by microdilution technique; type: functional, Salmonella enterica subsp. enterica serovar Typhimurium; conditions: Salmonella enterica; outline: as §2
Staphylococcus aureus [5] = assay: Antimicrobial activity against Staphylococcus aureus at 10 ug/disk after 24 hrs by disk diffusion assay; type: functional; outline: as §1
Salmonella typhimurium [6] = assay: Antimicrobial activity against Salmonella Typhimurium at 1 umol/disk after 24 hrs by disk diffusion assay; type: functional, organism-based; conditions: Salmonella enterica subsp. enterica serovar Typhimurium; outline: as §1
Escherichia coli [7] = assay: Antimicrobial activity against Escherichia coli at 1 umol/disk after 24 hrs by disk diffusion assay; type: functional; outline: as §1
Listeria monocytogenes [8] = assay: Antimicrobial activity against Listeria monocytogenes at 10 ug/disk after 24 hrs by disk diffusion assay; type: functional; outline: as §1
Micrococcus flavus [9] = assay: Antimicrobial activity against Micrococcus flavus at 1 umol/disk after 24 hrs by disk diffusion assay; type: functional; outline: as §1
Pseudomonas aeruginosa [10] = assay: Antimicrobial activity against Pseudomonas aeruginosa at 1 umol/spot after 18 hrs by TLC-bioautographic method; type: functional
Outline: (§3)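 TLC bioautography. Samples are spotted on silica gel TLC plates, then sprayed with bacteria (1.0 × 10^5 cfu/ml) in tryptic soy broth. Plates are incubated 18 h at 37 C and sprayed with 3% aqueous p-iodonitrotetrazolium violet. After a further 3 h, growth is stopped with 70% EtOH. White zones on a pink background are scored as inhibition-zone diameter with standard errors.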

Escherichia coli [11] = assay: Antimicrobial activity against Escherichia coli after 24 hrs by microdilution technique; type: functional; outline: as §2
Micrococcus flavus [12] = assay: Antimicrobial activity against Micrococcus flavus at 10 ug/disk after 24 hrs by disk diffusion assay; type: functional; conditions: read-out: IZ; outline: as §1
Escherichia coli [13] = assay: Antimicrobial activity against Escherichia coli at 1 umol/spot after 18 hrs by TLC-bioautographic method; type: functional; outline: as §3
Listeria monocytogenes [14] = assay: Antimicrobial activity against Listeria monocytogenes at 1 umol/disk after 24 hrs by disk diffusion assay; type: functional; outline: as §1
Listeria monocytogenes [15] = assay: Antimicrobial activity against Listeria monocytogenes at 1 umol/spot after 18 hrs by TLC-bioautographic method; type: functional; outline: as §3
Pseudomonas aeruginosa [16] = assay: Antimicrobial activity against Pseudomonas aeruginosa after 24 hrs by microdilution technique; type: functional; outline: as §2
Enterobacter cloacae [17] = assay: Antimicrobial activity against Enterobacter cloacae at 1 umol/disk after 24 hrs by disk diffusion assay; type: functional; outline: as §1
Bacillus cereus [18] = assay: Antimicrobial activity against Bacillus cereus at 1 umol/spot after 18 hrs by TLC-bioautographic method; type: functional; outline: as §3
Bacillus cereus [19] = assay: Antimicrobial activity against Bacillus cereus after 24 hrs by microdilution technique; type: functional; outline: as §2
Enterobacter cloacae [20] = assay: Antimicrobial activity against Enterobacter cloacae at 1 umol/spot after 18 hrs by TLC-bioautographic method; type: functional; outline: as §3
Staphylococcus aureus [21] = assay: Antimicrobial activity against Staphylococcus aureus at 1 umol/disk after 24 hrs by disk diffusion assay; type: functional; outline: as §1
Micrococcus flavus [22] = assay: Antimicrobial activity against Micrococcus flavus at 1 umol/spot after 18 hrs by TLC-bioautographic method; type: functional; outline: as §3
Bacillus cereus [23] = assay: Antimicrobial activity against Bacillus cereus at 1 umol/disk after 24 hrs by disk diffusion assay; type: functional; outline: as §1
Pseudomonas aeruginosa [24] = assay: Antimicrobial activity against Pseudomonas aeruginosa at 10 ug/disk after 24 hrs by disk diffusion assay; type: functional; outline: as §1
Micrococcus flavus [25] = assay: Antimicrobial activity against Micrococcus flavus after 24 hrs by microdilution technique; type: functional; outline: as §2
Pseudomonas aeruginosa [26] = assay: Antimicrobial activity against Pseudomonas aeruginosa at 1 umol/disk after 24 hrs by disk diffusion assay; type: functional; outline: as §1
Escherichia coli [27] = assay: Antimicrobial activity against Escherichia coli at 10 ug/disk after 24 hrs by disk diffusion assay; type: functional; outline: as §1
Bacillus cereus [28] = assay: Antimicrobial activity against Bacillus cereus at 10 ug/disk after 24 hrs by disk diffusion assay; type: functional; outline: as §1
Salmonella typhimurium [29] = assay: Antimicrobial activity against Salmonella Typhimurium at 1 umol/spot after 18 hrs by TLC-bioautographic method; type: functional, Salmonella enterica subsp. enterica serovar Typhimurium; outline: as §3
Staphylococcus aureus [30] = assay: Antimicrobial activity against Staphylococcus aureus at 1 umol/spot after 18 hrs by TLC-bioautographic method; type: functional; outline: as §3
Listeria monocytogenes [31] = assay: Antimicrobial activity against Listeria monocytogenes after 24 hrs by microdilution technique; type: functional; outline: as §2
Enterobacter cloacae [32] = assay: Antimicrobial activity against Enterobacter cloacae after 24 hrs by microdilution technique; type: functional; outline: as §2

Row | Compound | inhibition zone (IZ) (Enterobacter cloacae [1]) | MBC (Staphylococcus aureus [2]) | MIC (Staphylococcus aureus [2]) | inhibition zone (IZ) (Salmonella typhimurium [3]) | MBC (Salmonella typhimurium [4]) | MIC (Salmonella typhimurium [4]) | inhibition zone (IZ) (Staphylococcus aureus [5]) | inhibition zone (IZ) (Salmonella typhimurium [6]) | inhibition zone (IZ) (Escherichia coli [7]) | inhibition zone (IZ) (Listeria monocytogenes [8]) | inhibition zone (IZ) (Micrococcus flavus [9]) | inhibition zone (IZ) (Pseudomonas aeruginosa [10]) | MBC (Escherichia coli [11]) | MIC (Escherichia coli [11]) | zone of inhibition at 10 µg/disc (Micrococcus flavus [12]) | inhibition zone (IZ) (Escherichia coli [13]) | inhibition zone (IZ) (Listeria monocytogenes [14]) | inhibition zone (IZ) (Listeria monocytogenes [15]) | MBC (Pseudomonas aeruginosa [16]) | MIC (Pseudomonas aeruginosa [16]) | other results
1 | N#Cc1c(-c2ccc(Cl)cc2)cc(-c2ccc(Nc3nc(Nc4ccccc4)nc(Nc4ccccc4)n3)cc2)nc1N | inactive | 344 µM (≈ 200 µg/mL) | 172 µM (≈ 100 µg/mL) | inactive | 344 µM (≈ 200 µg/mL) | 172 µM (≈ 100 µg/mL) | inactive | inactive | 0.04 millimeter | inactive | 0.04 millimeter | 0.09 millimeter | 344 µM (≈ 200 µg/mL) | 172 µM (≈ 100 µg/mL) | 7 mm | 0.09 millimeter | inactive | 0.08 millimeter | 688 µM (≈ 400 µg/mL) | 688 µM (≈ 400 µg/mL) | inhibition zone (IZ) (Enterobacter cloacae [17]): inactive; inhibition zone (IZ) (Bacillus cereus [18]): inactive; MBC (Bacillus cereus [19]): 344 µM (≈ 200 µg/mL); MIC (Bacillus cereus [19]): 172 µM (≈ 100 µg/mL); inhibition zone (IZ) (Enterobacter cloacae [20]): 0.08 millimeter; inhibition zone (IZ) (Staphylococcus aureus [21]): inactive; inhibition zone (IZ) (Micrococcus flavus [22]): 0.07 millimeter; inhibition zone (IZ) (Bacillus cereus [23]): inactive; inhibition zone (IZ) (Pseudomonas aeruginosa [24]): inactive; MBC (Micrococcus flavus [25]): 344 µM (≈ 200 µg/mL); MIC (Micrococcus flavus [25]): 172 µM (≈ 100 µg/mL); inhibition zone (IZ) (Pseudomonas aeruginosa [26]): inactive; zone of inhibition at 10 µg/disc (Escherichia coli [27]; read-out: IZ): 7 mm; inhibition zone (IZ) (Bacillus cereus [28]): inactive; inhibition zone (IZ) (Salmonella typhimurium [29]): 0.08 millimeter; inhibition zone (IZ) (Staphylococcus aureus [30]): inactive; MBC (Listeria monocytogenes [31]): 688 µM (≈ 400 µg/mL); MIC (Listeria monocytogenes [31]): 688 µM (≈ 400 µg/mL); MBC (Enterobacter cloacae [32]): 344 µM (≈ 200 µg/mL); MIC (Enterobacter cloacae [32]): 172 µM (≈ 100 µg/mL)
2 | N#Cc1c(-c2ccc([N+](=O)[O-])cc2)cc(-c2ccc(Nc3nc(Nc4ccccc4)nc(Nc4ccccc4)n3)cc2)nc1N | inactive | 676 µM (≈ 401 µg/mL) | 338 µM (≈ 200 µg/mL) | inactive | 676 µM (≈ 401 µg/mL) | 676 µM (≈ 401 µg/mL) | inactive | inactive | inactive | inactive | 0.04 millimeter | 0.09 millimeter | 676 µM (≈ 401 µg/mL) | 338 µM (≈ 200 µg/mL) | 6 mm | inactive | inactive | 0.1 millimeter | 676 µM (≈ 401 µg/mL) | 676 µM (≈ 401 µg/mL) | inhibition zone (IZ) (Enterobacter cloacae [17]): inactive; inhibition zone (IZ) (Bacillus cereus [18]): inactive; MBC (Bacillus cereus [19]): 338 µM (≈ 200 µg/mL); MIC (Bacillus cereus [19]): 169 µM (≈ 100 µg/mL); inhibition zone (IZ) (Enterobacter cloacae [20]): 0.09 millimeter; inhibition zone (IZ) (Staphylococcus aureus [21]): inactive; inhibition zone (IZ) (Micrococcus flavus [22]): 0.07 millimeter; inhibition zone (IZ) (Bacillus cereus [23]): inactive; inhibition zone (IZ) (Pseudomonas aeruginosa [24]): inactive; MBC (Micrococcus flavus [25]): 676 µM (≈ 401 µg/mL); MIC (Micrococcus flavus [25]): 338 µM (≈ 200 µg/mL); inhibition zone (IZ) (Pseudomonas aeruginosa [26]): inactive; inhibition zone (IZ) (Escherichia coli [27]): inactive; inhibition zone (IZ) (Bacillus cereus [28]): inactive; inhibition zone (IZ) (Salmonella typhimurium [29]; Salmonella enterica subsp. enterica serovar Typhimurium): inactive; inhibition zone (IZ) (Staphylococcus aureus [30]): inactive; MBC (Listeria monocytogenes [31]): 676 µM (≈ 401 µg/mL); MIC (Listeria monocytogenes [31]): 676 µM (≈ 401 µg/mL); MBC (Enterobacter cloacae [32]): 338 µM (≈ 200 µg/mL); MIC (Enterobacter cloacae [32]): 169 µM (≈ 100 µg/mL)
3 | Nc1nc(-c2ccc(Nc3nc(Nc4ccccc4)nc(Nc4ccccc4)n3)cc2)cc(-c2cccs2)n1 | inactive | 378 µM (≈ 200 µg/mL) | 189 µM (≈ 100 µg/mL) | inactive | 378 µM (≈ 200 µg/mL) | 189 µM (≈ 100 µg/mL) | inactive | inactive | inactive | inactive | 0.04 millimeter | inactive | 378 µM (≈ 200 µg/mL) | 189 µM (≈ 100 µg/mL) | 6 mm | inactive | inactive | 0.08 millimeter | 756 µM (≈ 400 µg/mL) | 756 µM (≈ 400 µg/mL) | inhibition zone (IZ) (Enterobacter cloacae [17]): inactive; inhibition zone (IZ) (Bacillus cereus [18]): 0.09 millimeter; MBC (Bacillus cereus [19]): 378 µM (≈ 200 µg/mL); MIC (Bacillus cereus [19]): 189 µM (≈ 100 µg/mL); inhibition zone (IZ) (Enterobacter cloacae [20]): 0.08 millimeter; inhibition zone (IZ) (Staphylococcus aureus [21]): inactive; inhibition zone (IZ) (Micrococcus flavus [22]): 0.08 millimeter; inhibition zone (IZ) (Bacillus cereus [23]): inactive; inhibition zone (IZ) (Pseudomonas aeruginosa [24]): inactive; MBC (Micrococcus flavus [25]): 378 µM (≈ 200 µg/mL); MIC (Micrococcus flavus [25]): 189 µM (≈ 100 µg/mL); inhibition zone (IZ) (Pseudomonas aeruginosa [26]): inactive; inhibition zone (IZ) (Escherichia coli [27]): inactive; inhibition zone (IZ) (Bacillus cereus [28]): inactive; inhibition zone (IZ) (Salmonella typhimurium [29]): 0.09 millimeter; inhibition zone (IZ) (Staphylococcus aureus [30]): 0.03 millimeter; MBC (Listeria monocytogenes [31]): 756 µM (≈ 400 µg/mL); MIC (Listeria monocytogenes [31]): 756 µM (≈ 400 µg/mL); MBC (Enterobacter cloacae [32]): 378 µM (≈ 200 µg/mL); MIC (Enterobacter cloacae [32]): 189 µM (≈ 100 µg/mL)
